According to ChEMBL document CHEMBL1131113, “Design and synthesis of [2-(8,9-dioxo-2,6-diazabicyclo[5.2.0]non-1(7)-en-2-yl)-ethyl]phosphonic acid (EAA-090), a potent N-methyl-D-aspartate antagonist, via the use of 3-cyclobutene-1,2-dione as an achiral alpha-amino acid bioisostere” (J Med Chem, 1998):

What was measured:
Mus musculus = assay: Effective dose against NMDA-induced lethality in mice on ip administration; format: functional
Glutamate NMDA receptor [1] = assay: Tested in vitro for antagonistic activity at N-methyl-D-aspartate glutamate receptor by measuring displacement of [3H]TCP from crude synaptic membrane preparations obtained from rat brain; format: functional
How it was run: (§1)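 Same membranes incubated in triplicate 60 min at 25 °C with 2.5 nM [3H]TCP, 3 μM L-glutamate, 1 μM glycine, test drug. Nonspecific binding defined with 100 μM MK-801. Vacuum filtration on 0.1% PEI-pretreated filters, ice-cold buffer rinses, scintillation counting. IC50 with 95% confidence limits by nonlinear logistic regression over 5–10 concentrations.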

[2] = molecular target: T1, Glutamate NMDA receptor (Rattus norvegicus) (UniProt P35439+Q00959+Q00960+Q00961+Q62645+Q8VHN2+Q9R1M7); assay: Tested in vitro at 10000 nM for binding affinity at N-methyl-D-aspartate glutamate receptor by measuring displacement of [3H]CPP from crude synaptic membrane preparations obtained from rat brain
How it was run: (§2)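 Crude synaptic membranes, thawed, washed once in Tris-HCl, resuspended at 0.3–0.5 mg protein/mL (Lowry). Affinity from displacement of [3H]CPP binding per Murphy's method.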

Glutamate NMDA receptor [3] = assay: Displacement of [3H]CPP from rat brain synaptic membrane N-methyl-D-aspartate glutamate receptor; how it was run: as §2
Rattus norvegicus = organism: Rattus norvegicus; assay: Effect on infarct volume in the rat was determined by rat permanent focal ischemia model; format: functional
How it was run: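 Male Fisher-344 rats (290–310 g) under 2–4% isoflurane. Right common carotid occluded and distal MCA electrocoagulated transcranially, body temperature 37 ± 1 °C. Single iv bolus via tail vein (1 mL/kg, 10 mg/kg in 0.9% NaCl) 5 min post-occlusion. At 24 h, cresyl violet-stained 20 μm frozen sections at 400-μm intervals; infarct volume by image analysis; mean ± SE.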

[4] = molecular target: T1, Glutamate NMDA receptor (Rattus norvegicus); assay: Tested in vitro at 100 uM for antagonistic activity at N-methyl-D-aspartate glutamate receptor by measuring displacement of [3H]TCP from crude synaptic membrane preparations obtained from rat brain; format: functional; how it was run: as §1

Compound | ED50 (Mus musculus) | IC50 (Glutamate NMDA receptor [1]) | inhibition [2] | IC50 (Glutamate NMDA receptor [3]) | Infarct volume (Rattus norvegicus) | inhibition [4]
Nc1c(NCCP(=O)(O)O)c(=O)c1=O | 29 mg/kg | – | – | – | – | –
O=C1C2=NCCCN(CCc3nnn[nH]3)C2=C1O | > 5 mg/kg | > 100 µM | 41% | – | – | –
O=C1C(O)=C2/C1=N\CCCCN2CCP(=O)(O)O | > 3 mg/kg | 36 µM | – | 0.049 µM | – | –
O=C(O)[C@@H]1C[C@H](CP(=O)(O)O)CCN1 (single isomer, unassigned) [SELFOTEL] | 1.5 mg/kg | 22 µM | – | – | – | –
O=C1C2=NCC(O)CN(CCP(=O)(O)O)C2=C1O (configuration not stated) | 1.8 mg/kg | 10 µM | – | 0.019 µM | – | –
O=C1C2=NCCCN(C/C=C/P(=O)(O)O)C2=C1O | > 5 mg/kg | > 100 µM | – | > 10 µM | – | –
O=c1c2c(c1=O)N(CCP(=O)(O)O)CCCN2 [PERZINFOTEL] | 2.1 mg/kg | 7.6 µM | – | 0.03 µM | 43.2 mm**3 | –
O=C1C2=NCCN(CCP(=O)(O)O)C2=C1O | 6.1 mg/kg | 29 µM | – | 0.092 µM | – | –
O=C1C2=NCCCN(Cc3nn[nH]n3)C2=C1O | > 10 mg/kg | 18 µM | – | 0.038 µM | – | –
O=C([O-])CCN1CCCN=C2C(=O)C(O)=C21.[Na+] | > 20 mg/kg | – | – | 0.34 µM | – | 53%
O=C([O-])CN1CCCN=C2C(=O)C(O)=C21.[Na+] | > 20 mg/kg | – | – | 0.55 µM | – | 64%
O=C1C2=NCCCN(CCCP(=O)(O)O)C2=C1O | > 10 mg/kg | > 100 µM | – | > 1 µM | – | –
CC1(C)CN=C2C(=O)C(O)=C2N(CCP(=O)(O)O)C1 | 22 mg/kg | – | – | 0.28 µM | – | 59%
